Test results published in ChEMBL document CHEMBL1649165, “Activity profile in vitro of micafungin against Spanish clinical isolates of common and emerging species of yeasts and molds” (2009).
Converted amounts (≈) assume the structure as drawn.

Experiments:
Assay type in all cases: functional
[1] = system: Pichia norvegensis; experiment: Antimicrobial activity against Candida norvegensis by broth microdilution method
In short: (§1)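 Clinical isolates from human patients, tested by broth microdilution using the AFST-EUCAST reference procedure for fermentative yeasts. The MIC was read per that reference method.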

[2] = system: Mucor; experiment: Antimicrobial activity against Mucor spp.by broth microdilution method
In short: (§2)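 Filamentous fungus clinical isolates tested by the AFST-EUCAST reference broth microdilution method for moulds. For echinocandins, the endpoint was the minimum effective concentration: the lowest drug concentration giving aberrant hyphal growth, read with an inverted microscope.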

[3] = system: [Candida] inconspicua; experiment: Antimicrobial activity against Candida inconspicua by broth microdilution method; conditions: Pichia inconspicua; in short: as §1
[4] = system: Coprinellus domesticus; experiment: Antimicrobial activity against Hormographiella verticillata by broth microdilution method; in short: as §2
[5] = system: Diutina rugosa; experiment: Antimicrobial activity against Candida rugosa by broth microdilution method; in short: as §1
[6] = system: Nakaseomyces glabratus; experiment: Antimicrobial activity against Candida glabrata by broth microdilution method; in short: as §1
[7] = system: Trichosporon; experiment: Antimicrobial activity against Trichosporon spp. by broth microdilution method
In short: (§3)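 Nonfermentative yeast clinical isolates (Rhodotorula, Trichosporon) tested by broth microdilution. The EUCAST yeast recommendations were followed strictly, with one minor modification to improve growth. MIC was read as the endpoint.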

[8] = system: Yarrowia lipolytica; experiment: Antimicrobial activity against Yarrowia lipolytica by broth microdilution method
[9] = system: Fennellia nivea; experiment: Antimicrobial activity against Aspergillus niveus by broth microdilution method
In short: (§4)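 Clinical mould isolates, tested by broth microdilution using the AFST-EUCAST reference method for filamentous fungi. For echinocandins, the endpoint was the minimum effective concentration: the lowest drug concentration giving aberrant hyphal growth, read with an inverted microscope.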

[10] = system: Candida albicans; experiment: Antimicrobial activity against Candida albicans by broth microdilution method; in short: as §1
[11] = system: Fusarium verticillioides; experiment: Antimicrobial activity against Fusarium verticillioides by broth microdilution method; in short: as §2
[12] = system: Papiliotrema laurentii; experiment: Antimicrobial activity against Cryptococcus laurentii by broth microdilution method
In short: (§5)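 Clinical isolates of nonfermentative yeasts, tested by broth microdilution following EUCAST recommendations. The only change from that method was a minor modification to improve growth.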

[13] = system: Fusarium reticulatum; experiment: Antimicrobial activity against Fusarium reticulatum by broth microdilution method; in short: as §2
[14] = system: Aspergillus niger; experiment: Antimicrobial activity against Aspergillus niger by broth microdilution method; in short: as §4
[15] = system: [Candida] zeylanoides; experiment: Antimicrobial activity against Candida zeylanoides by broth microdilution method; conditions: Dujonia zeylanoides; in short: as §1
[16] = system: Wickerhamomyces anomalus; experiment: Antimicrobial activity against Candida pelliculosa by broth microdilution method; conditions: Hansenula anomala; in short: as §1
[17] = system: Aspergillus; experiment: Antimicrobial activity against Aspergillus spp. by broth microdilution method; in short: as §4
[18] = system: Magnusiomyces capitatus; experiment: Antimicrobial activity against Dipodascus capitatus by broth microdilution method
[19] = system: Kluyveromyces marxianus; experiment: Antimicrobial activity against Candida kefyr by broth microdilution method; in short: as §1
[20] = system: Trichoderma; experiment: Antimicrobial activity against Trichoderma spp. by broth microdilution method; in short: as §2
[21] = system: Saccharomyces cerevisiae; experiment: Antimicrobial activity against Saccharomyces cerevisiae by broth microdilution method
[22] = system: Trichosporon domesticum; experiment: Antimicrobial activity against Trichosporon mycotoxinivorans by broth microdilution method; conditions: Apiotrichum domesticum
In short: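 Spanish human clinical isolates were tested as nonfermentative yeasts by broth microdilution. The method strictly followed the EUCAST recommendations, with a minor modification to improve growth, and the read-out was the MIC.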

[23] = system: Scytalidium hyalinum; experiment: Antimicrobial activity against Scytalidium hyalinum by broth microdilution method; conditions: Neoscytalidium hyalinum; in short: as §2
[24] = system: Lecythophora hoffmannii; experiment: Antimicrobial activity against Lecythophora hoffmannii by broth microdilution method; conditions: Coniochaeta hoffmannii; in short: as §2
[25] = system: Candida tropicalis; experiment: Antimicrobial activity against Candida tropicalis by broth microdilution method; in short: as §1
[26] = system: Aspergillus flavus; experiment: Antimicrobial activity against Aspergillus flavus by broth microdilution method; in short: as §4
[27] = system: Aspergillus fumigatus; experiment: Antimicrobial activity against Aspergillus fumigatus by broth microdilution method; in short: as §4
[28] = system: Naganishia albida; experiment: Antimicrobial activity against Cryptococcus albidus by broth microdilution method; in short: as §5
[29] = system: Acremonium sp.; experiment: Antimicrobial activity against Acremonium sp.by broth microdilution method; in short: as §4
[30] = system: [Candida] intermedia; experiment: Antimicrobial activity against Candida intermedia by broth microdilution method; conditions: Sungouiella intermedia; in short: as §1
[31] = system: Torulaspora delbrueckii; experiment: Antimicrobial activity against Candida coliculosa by broth microdilution method; in short: as §1
[32] = system: Aspergillus sclerotiorum; experiment: Antimicrobial activity against Aspergillus sclerotiorum by broth microdilution method; in short: as §4
[33] = system: Scedosporium apiospermum; experiment: Antimicrobial activity against Scedosporium apiospermum by broth microdilution method; in short: as §2
[34] = system: Aspergillus ochraceus; experiment: Antimicrobial activity against Aspergillus ochraceus by broth microdilution method; in short: as §4
[35] = system: Fusarium proliferatum; experiment: Antimicrobial activity against Fusarium proliferatum by broth microdilution method; in short: as §4
[36] = system: Trichosporon asahii; experiment: Antimicrobial activity against Trichosporon asahii by broth microdilution method; in short: as §3
[37] = system: Penicillium; experiment: Antimicrobial activity against Penicillium spp. by broth microdilution method; in short: as §2
[38] = system: Alternaria alternata; experiment: Antimicrobial activity against Alternaria alternata by broth microdilution method; in short: as §4
[39] = system: Paecilomyces variotii; experiment: Antimicrobial activity against Paecilomyces variotii by broth microdilution method; in short: as §2
[40] = system: Paecilomyces lilacinus; experiment: Antimicrobial activity against Paecilomyces lilacinus by broth microdilution method; conditions: Purpureocillium lilacinum; in short: as §2
[41] = system: Aspergillus terreus; experiment: Antimicrobial activity against Aspergillus terreus by broth microdilution method; in short: as §4
[42] = system: Trichosporon dermatis; experiment: Antimicrobial activity against Trichosporon dermatis by broth microdilution method; conditions: Cutaneotrichosporon dermatis; in short: as §3
[43] = system: Aspergillus sydowii; experiment: Antimicrobial activity against Aspergillus sydowii by broth microdilution method; in short: as §4
[44] = system: Trichosporon jirovecii; experiment: Antimicrobial activity against Trichosporon jirovecii by broth microdilution method; conditions: Cutaneotrichosporon jirovecii; in short: as §3

In the case of `C[C@@H](c1ncncc1F)[C@](O)(Cn1cncn1)c1ccc(F)cc1F` [VORICONAZOLE], the MIC50 [1] is reported as 0.12 µg/mL (≈ 0.344 µM), the MIC90 [1] is reported as greater than 8 µg/mL and the MIC50 [2] is reported as greater than 8 µg/mL. It also gave an MIC90 [2] greater than 8 µg/mL, an MIC50 [3] of 0.12 µg/mL (≈ 0.344 µM) and an MIC90 [3] greater than 8 µg/mL. It also gave an MIC50 [4] of 4 µg/mL (≈ 11.5 µM), an MIC90 [4] greater than 8 µg/mL and an MIC50 [5] of 0.12 µg/mL (≈ 0.344 µM). It also gave an MIC90 [5] greater than 8 µg/mL, an MIC50 [6] of 0.12 µg/mL (≈ 0.344 µM) and an MIC90 [6] of 1 µg/mL (≈ 2.86 µM). The MIC50 [7] was 0.5 µg/mL (≈ 1.43 µM), the MIC90 [7] was greater than 8 µg/mL and the MIC50 [8] was 0.5 µg/mL (≈ 1.43 µM). The MIC90 [8] was 2 µg/mL (≈ 5.73 µM), the MIC50 [9] was 0.25 µg/mL (≈ 0.716 µM) and the MIC90 [9] was greater than 8 µg/mL. It also gave an MIC50 [10] of 0.02 µg/mL (≈ 0.0573 µM), an MIC90 [10] of 0.02 µg/mL (≈ 0.0573 µM) and an MIC50 [11] of 8 µg/mL (≈ 22.9 µM). For the same compound, the MIC90 [11] was greater than 8 µg/mL, the MIC50 [12] was 0.5 µg/mL (≈ 1.43 µM) and the MIC90 [12] was greater than 8 µg/mL. The MIC50 [13] was 4 µg/mL (≈ 11.5 µM), the MIC90 [13] was greater than 8 µg/mL and the MIC50 [14] was 1 µg/mL (≈ 2.86 µM). For the same compound, the MIC90 [14] was 2 µg/mL (≈ 5.73 µM), the MIC50 [15] was 0.12 µg/mL (≈ 0.344 µM) and the MIC90 [15] was greater than 8 µg/mL. It also gave an MIC50 [16] of 0.12 µg/mL (≈ 0.344 µM), an MIC90 [16] greater than 8 µg/mL and an MIC50 [17] of 0.25 µg/mL (≈ 0.716 µM). For the same compound, the MIC90 [17] was greater than 8 µg/mL, the MIC50 [18] was 0.5 µg/mL (≈ 1.43 µM) and the MIC90 [18] was 1 µg/mL (≈ 2.86 µM). It also gave an MIC50 [19] of 0.02 µg/mL (≈ 0.0573 µM), an MIC90 [19] of 0.02 µg/mL (≈ 0.0573 µM) and an MIC50 [20] of 4 µg/mL (≈ 11.5 µM). The MIC90 [20] was greater than 8 µg/mL, the MIC50 [21] was 0.06 µg/mL (≈ 0.172 µM) and the MIC90 [21] was 0.5 µg/mL (≈ 1.43 µM). For the same compound, the MIC50 [22] was 0.5 µg/mL (≈ 1.43 µM), the MIC90 [22] was greater than 8 µg/mL and the MIC50 [23] was 0.06 µg/mL (≈ 0.172 µM). It also gave an MIC90 [23] greater than 8 µg/mL, an MIC50 [24] of 0.06 µg/mL (≈ 0.172 µM) and an MIC90 [24] greater than 8 µg/mL. For the same compound, the MIC50 [25] was 0.03 µg/mL (≈ 0.0859 µM), the MIC90 [25] was 0.12 µg/mL (≈ 0.344 µM) and the MIC50 [26] was 1 µg/mL (≈ 2.86 µM). It also gave an MIC90 [26] of 2 µg/mL (≈ 5.73 µM), an MIC50 [27] of 0.5 µg/mL (≈ 1.43 µM) and an MIC90 [27] of 1 µg/mL (≈ 2.86 µM). It also gave an MIC50 [28] of 0.5 µg/mL (≈ 1.43 µM), an MIC90 [28] greater than 8 µg/mL and an MIC50 [29] of 4 µg/mL (≈ 11.5 µM). It also gave an MIC90 [29] greater than 8 µg/mL, an MIC50 [30] of 0.12 µg/mL (≈ 0.344 µM) and an MIC90 [30] greater than 8 µg/mL. The MIC50 [31] was 0.12 µg/mL (≈ 0.344 µM), the MIC90 [31] was greater than 8 µg/mL and the MIC50 [32] was 0.25 µg/mL (≈ 0.716 µM). For the same compound, the MIC90 [32] was greater than 8 µg/mL, the MIC50 [33] was 0.5 µg/mL (≈ 1.43 µM) and the MIC90 [33] was 2 µg/mL (≈ 5.73 µM). The MIC50 [34] was 0.25 µg/mL (≈ 0.716 µM), the MIC90 [34] was greater than 8 µg/mL and the MIC50 [35] was 8 µg/mL (≈ 22.9 µM). It also gave an MIC90 [35] of 8 µg/mL (≈ 22.9 µM), an MIC50 [36] of 0.25 µg/mL (≈ 0.716 µM) and an MIC90 [36] greater than 8 µg/mL. The MIC50 [37] was 2 µg/mL (≈ 5.73 µM), the MIC90 [37] was 8 µg/mL (≈ 22.9 µM) and the MIC50 [38] was 4 µg/mL (≈ 11.5 µM). It also gave an MIC90 [38] greater than 8 µg/mL, an MIC50 [39] of 1 µg/mL (≈ 2.86 µM) and an MIC90 [39] greater than 8 µg/mL. For the same compound, the MIC50 [40] was 0.5 µg/mL (≈ 1.43 µM), the MIC90 [40] was greater than 8 µg/mL and the MIC50 [41] was 1 µg/mL (≈ 2.86 µM). The MIC90 [41] was 2 µg/mL (≈ 5.73 µM), the MIC50 [42] was 0.5 µg/mL (≈ 1.43 µM) and the MIC90 [42] was greater than 8 µg/mL. It also gave an MIC50 [43] of 1 µg/mL (≈ 2.86 µM), an MIC90 [43] of 2 µg/mL (≈ 5.73 µM) and an MIC50 [44] of 0.5 µg/mL (≈ 1.43 µM). For the same compound, the MIC90 [44] was greater than 8 µg/mL.
